Reference: ChEMBL document CHEMBL4825702, “5-Aminonaphthalene derivatives as selective nonnucleoside nuclear receptor binding SET domain-protein 2 (NSD2) inhibitors for the treatment of multiple myeloma” (Eur J Med Chem, 2021)
The source made the active and inactive calls. The calls are words filed in the database; no cut-off is given here.

Assays:
U2932 = test: Antiproliferative activity against human U2932 cells assessed as reduction in cell viability incubated for 6 days by CCK8 assay
MV4-11 [1] = test: cells; details: Homo sapiens, MV4-11, 72 h, read-out: Activity
NCI-H929 = test: Antiproliferative activity against human NCI-H929 cells assessed as reduction in cell viability incubated for 6 days by CCK8 assay
[2] = Inhibition of MET transcriptional activity in human KMS-11 cells assessed as reduction in H3K36 methylation at 10 uM measured after 72 hrs by chip q-PCR analysis
[3] = target: Histone-lysine N-methyltransferase EZH2 (Homo sapiens, UniProt Q15910); test: Inhibition of EZH2 (unknown origin) using SAM as substrate preincubated for 10 mins followed by substrate addition measured after 4 hrs by HTRF method
Outline: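 HTRF assay: inhibitor plus enzyme preincubated 10 min at room temperature, then peptide/SAM mix added and incubated at room temperature. Antibody and SA-XL665 detection mix added for 1 h in subdued light. Emission read at 665 and 620 nm; IC50 from two separate experiments.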

HL-60 = test: Antiproliferative activity against human HL-60 cells assessed as reduction in cell viability incubated for 6 days by CCK8 assay
[4] = target: Histone-arginine methyltransferase CARM1 (Homo sapiens, UniProt Q86X55); test: Inhibition of PRMT4 (unknown origin) using SAM as substrate preincubated for 10 mins followed by substrate addition measured after 4 hrs by AlphaLISA method
KMS-11 [5] = test: Antiproliferative activity against human KMS-11 cells assessed as reduction in cell viability incubated for 6 days by CCK8 assay; type: functional, cell-based; details: dose 1-100 µM, time 6.0 day
Outline: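 Cells seeded in triplicate at 6000–20000 per well and left 24 h, then exposed to increasing concentrations for a further 6 days. Viability read with CCK-8 and growth IC50 derived from the dose–response.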

RS4-11 [6] = test: Toxicity in SCID mouse xenografted with human RS4-11 cells assessed as body weight LOSS at 25 to 50 mg/kg, ip qd administered consecutively for 21 days; type: functional, organism-based; details: dose 25-50 mg/kg, time 21.0 day
Outline: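 Female SCID mice, 4 weeks old, implanted subcutaneously in the flank with 1 × 10⁷ RS4:11 cells in 0.2 mL PBS. At about 100 mm³, groups of n = 8 received 25 or 50 mg/kg or vehicle intraperitoneally once daily for 21 days. Body weight and tumors measured twice weekly.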

RS4-11 [7] = test: Antitumor activity against human RS4-11 cells xenografted in SCID mouse assessed as tumor growth inhibition at 50 mg/kg, ip qd administered consecutively for 21 days relative to control; details: RS4-11, ip, 504 h, read-out: TGI
RS4-11 [8] = test: Antiproliferative activity against human RS4-11 cells assessed as reduction in cell viability at 1 to 100 uM by CCK8 assay; type: functional, cell-based; details: dose 1-100 µM, time 6.0 day, TDE = time-dependent effect
[9] = Tmax in CD-1 mouse at 2 mg/kg, ip measured up to 24 hrs by LC-MS/MS; type: ADME, organism-based; details: in vivo
Outline: (§1)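 CD-1 mice dosed at 2 mg/kg i.p. or i.v., n = 3 per group. Blood sampled at 0, 0.083, 0.25, 0.5, 1, 2, 4, 6, 8 and 24 h and spun for plasma. Internal standard added, deproteinized with methanol/acetonitrile (1:1), supernatant diluted and analysed by LC/MS/MS.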

[10] = Cmax in CD-1 mouse at 2 mg/kg, ip measured up to 24 hrs by LC-MS/MS; type: ADME, organism-based; design: route intraperitoneal, dose 2 mg/kg, time <=24; details: in vivo
Outline: (§2)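 CD-1 mice given a single 2 mg/kg dose i.p. or i.v. (n = 3 per group). Blood sampled at 0, 0.083, 0.25, 0.5, 1, 2, 4, 6, 8 and 24 h and centrifuged for plasma, with internal standard added. Plasma deproteinized with methanol/acetonitrile (1:1), supernatant diluted with acetonitrile/water, and compound measured by LC/MS/MS.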

RPMI-8226 = test: Antiproliferative activity against human RPMI-8226 cells assessed as reduction in cell viability incubated for 6 days by CCK8 assay
[11] = Half life in CD-1 mouse at 2 mg/kg, ip measured up to 24 hrs by LC-MS/MS; type: ADME, organism-based; details: in vivo
Outline: as §2

MV4-11 [12] = test: cells; details: Homo sapiens, MV4-11, 72 h, read-out: Activity; remark: listed apart in the source
RS4-11 [13] = test: cells; details: Homo sapiens, RS4-11, 72 h, read-out: Activity
OCI-AML-5 = test: Antiproliferative activity against human OCI-AML5 cells assessed as reduction in cell viability incubated for 6 days by CCK8 assay
[14] = Inhibition of PAK1 transcriptional activity in human KMS-11 cells assessed as reduction in H3K36 methylation at 10 uM measured after 72 hrs by chip q-PCR analysis
MV4-11 [15] = test: Antiproliferative activity against human MV4-11 cells assessed as reduction in cell viability incubated for 6 days by CCK8 assay
KMS-11 [16] = test: Induction of apoptosis in human KMS-11 cells incubated for 72 hrs by annexin-V/FITC and propidium iodide staining based flow cytometry analysis; type: functional, cell-based; details: dose 5-10 µM
[17] = Volume of distribution in CD-1 mouse at 2 mg/kg, iv measured up to 24 hrs by LC-MS/MS; type: ADME, organism-based; details: in vivo
Outline: as §1

KMS-11 [18] = test: Antiproliferative activity against human KMS-11 cells assessed as reduction in cell viability at 1 to 100 uM by CCK8 assay; type: functional, cell-based; details: dose 1-100 µM, time 6.0 day, TDE = time-dependent effect
[19] = target: Ras-related protein R-Ras2 (Homo sapiens) (UniProt P62070); test: Inhibition of RRAS2 transcriptional activity in human KMS-11 cells assessed as reduction in H3K36 methylation at 10 uM measured after 72 hrs by chip q-PCR analysis; type: cell-based
Outline: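 KMS11 cells treated with test agent or DMSO. ChIP with magnetic-bead enzymatic chromatin IP kit using anti-H3K36me2, anti-histone H3 and IgG control antibodies. H3K36me2 quantified by qPCR with primers spanning the promoter regions of TGFA, MET, PAK1 and RRAS2.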

MV4-11 [20] = test: Induction of cell cycle arrest in human MV4-11 cells assessed as G0/G1 phase incubated for 72 hrs by ribonucleaseA/propidium iodide staining based flow cytometry analysis; type: functional
Outline: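 Cell cycle by PI: cells exposed for 72 h at 5 and 10 µM vs vehicle, washed twice, fixed overnight in pre-cooled 70% ethanol, then stained 45 min at room temperature with ribonuclease A and PI. Acquired on FACSCanto and phase fractions modelled.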

[21] = target: Histone-lysine N-methyltransferase, H3 lysine-79 specific (Homo sapiens, UniProt Q8TEK3); test: Inhibition of DOT1L (unknown origin) using SAM as substrate preincubated for 10 mins followed by substrate addition measured after 4 hrs by AlphaLISA method
[22] = MRT in CD-1 mouse at 2 mg/kg, iv measured up to 24 hrs by LC-MS/MS; type: ADME, organism-based; details: in vivo
Outline: as §1

Chain of Histone-lysine N-methyltransferase EZH2 (Q15910 whole entry): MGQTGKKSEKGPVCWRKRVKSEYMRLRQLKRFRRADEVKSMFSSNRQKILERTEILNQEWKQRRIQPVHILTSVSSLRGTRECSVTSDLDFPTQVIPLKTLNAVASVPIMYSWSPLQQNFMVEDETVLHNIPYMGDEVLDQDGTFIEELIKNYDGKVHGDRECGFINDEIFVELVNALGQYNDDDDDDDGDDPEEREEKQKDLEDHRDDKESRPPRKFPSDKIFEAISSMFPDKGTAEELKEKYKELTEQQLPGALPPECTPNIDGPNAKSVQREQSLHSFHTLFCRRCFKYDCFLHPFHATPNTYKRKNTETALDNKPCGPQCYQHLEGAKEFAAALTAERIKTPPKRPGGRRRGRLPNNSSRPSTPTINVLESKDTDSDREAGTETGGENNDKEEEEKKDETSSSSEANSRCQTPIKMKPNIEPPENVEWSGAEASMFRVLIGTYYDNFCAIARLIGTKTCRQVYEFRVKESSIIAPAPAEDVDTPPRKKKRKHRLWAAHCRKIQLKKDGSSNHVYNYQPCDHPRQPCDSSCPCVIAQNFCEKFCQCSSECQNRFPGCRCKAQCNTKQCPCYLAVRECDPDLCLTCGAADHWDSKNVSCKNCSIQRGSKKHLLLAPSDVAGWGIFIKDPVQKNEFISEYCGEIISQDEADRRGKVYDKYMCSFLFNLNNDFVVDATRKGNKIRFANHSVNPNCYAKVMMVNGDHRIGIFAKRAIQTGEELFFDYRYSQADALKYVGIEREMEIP
Chain of Histone-lysine N-methyltransferase, H3 lysine-79 specific (Q8TEK3 whole entry): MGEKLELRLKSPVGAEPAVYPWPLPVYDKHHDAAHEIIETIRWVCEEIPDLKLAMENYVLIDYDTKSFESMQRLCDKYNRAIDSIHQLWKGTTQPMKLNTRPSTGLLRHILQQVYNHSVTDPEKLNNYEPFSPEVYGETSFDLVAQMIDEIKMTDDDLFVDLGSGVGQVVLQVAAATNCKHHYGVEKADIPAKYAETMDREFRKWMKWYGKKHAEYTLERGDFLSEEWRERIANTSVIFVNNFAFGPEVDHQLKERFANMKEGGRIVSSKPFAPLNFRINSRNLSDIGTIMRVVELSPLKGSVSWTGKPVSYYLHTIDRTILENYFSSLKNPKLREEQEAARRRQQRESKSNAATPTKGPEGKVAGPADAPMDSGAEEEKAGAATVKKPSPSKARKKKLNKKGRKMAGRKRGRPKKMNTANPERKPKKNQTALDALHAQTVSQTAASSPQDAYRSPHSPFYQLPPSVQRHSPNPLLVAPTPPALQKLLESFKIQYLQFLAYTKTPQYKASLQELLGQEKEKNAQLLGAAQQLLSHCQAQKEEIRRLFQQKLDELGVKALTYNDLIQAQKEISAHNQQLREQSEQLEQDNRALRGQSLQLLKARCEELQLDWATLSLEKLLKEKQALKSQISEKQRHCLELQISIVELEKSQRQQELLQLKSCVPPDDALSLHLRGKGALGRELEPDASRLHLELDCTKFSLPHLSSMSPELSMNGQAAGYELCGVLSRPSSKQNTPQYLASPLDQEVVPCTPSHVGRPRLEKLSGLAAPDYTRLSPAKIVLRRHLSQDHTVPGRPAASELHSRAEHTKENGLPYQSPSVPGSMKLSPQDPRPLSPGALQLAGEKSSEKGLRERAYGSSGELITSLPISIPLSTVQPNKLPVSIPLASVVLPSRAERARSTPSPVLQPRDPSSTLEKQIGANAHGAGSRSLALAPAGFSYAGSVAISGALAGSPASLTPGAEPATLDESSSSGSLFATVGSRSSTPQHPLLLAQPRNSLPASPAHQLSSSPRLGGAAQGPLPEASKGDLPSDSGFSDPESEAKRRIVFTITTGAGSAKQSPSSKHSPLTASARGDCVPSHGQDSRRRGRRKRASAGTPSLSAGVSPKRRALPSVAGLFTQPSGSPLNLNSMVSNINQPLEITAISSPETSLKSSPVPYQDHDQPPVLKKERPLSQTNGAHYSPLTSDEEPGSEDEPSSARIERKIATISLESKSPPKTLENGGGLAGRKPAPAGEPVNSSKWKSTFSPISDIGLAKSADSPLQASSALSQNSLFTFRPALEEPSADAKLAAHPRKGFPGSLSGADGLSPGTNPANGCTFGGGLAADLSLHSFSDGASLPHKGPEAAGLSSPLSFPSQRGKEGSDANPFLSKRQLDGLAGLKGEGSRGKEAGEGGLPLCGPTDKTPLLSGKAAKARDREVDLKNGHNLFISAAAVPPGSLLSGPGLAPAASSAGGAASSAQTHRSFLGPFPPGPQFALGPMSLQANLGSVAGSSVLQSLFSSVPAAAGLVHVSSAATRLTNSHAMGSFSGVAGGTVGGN
Chain of Histone-arginine methyltransferase CARM1 (Q86X55 whole entry): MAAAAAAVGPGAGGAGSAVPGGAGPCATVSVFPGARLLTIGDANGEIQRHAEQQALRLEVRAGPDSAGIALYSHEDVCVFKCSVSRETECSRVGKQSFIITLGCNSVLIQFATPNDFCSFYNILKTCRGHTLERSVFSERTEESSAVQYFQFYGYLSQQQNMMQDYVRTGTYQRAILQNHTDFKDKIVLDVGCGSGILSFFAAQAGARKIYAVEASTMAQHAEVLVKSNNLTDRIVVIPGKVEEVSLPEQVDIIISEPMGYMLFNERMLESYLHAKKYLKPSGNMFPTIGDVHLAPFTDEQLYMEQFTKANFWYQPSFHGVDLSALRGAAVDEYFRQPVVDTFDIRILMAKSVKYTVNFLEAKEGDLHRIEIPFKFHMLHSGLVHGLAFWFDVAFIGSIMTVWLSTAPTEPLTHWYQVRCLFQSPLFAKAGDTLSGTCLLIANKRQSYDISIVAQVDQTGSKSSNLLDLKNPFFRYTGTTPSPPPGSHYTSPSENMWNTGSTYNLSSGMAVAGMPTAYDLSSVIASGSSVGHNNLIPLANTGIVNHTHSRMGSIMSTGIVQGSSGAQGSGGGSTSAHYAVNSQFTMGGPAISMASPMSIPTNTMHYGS
Chain of Ras-related protein R-Ras2 (Homo sapiens) (P62070 whole entry): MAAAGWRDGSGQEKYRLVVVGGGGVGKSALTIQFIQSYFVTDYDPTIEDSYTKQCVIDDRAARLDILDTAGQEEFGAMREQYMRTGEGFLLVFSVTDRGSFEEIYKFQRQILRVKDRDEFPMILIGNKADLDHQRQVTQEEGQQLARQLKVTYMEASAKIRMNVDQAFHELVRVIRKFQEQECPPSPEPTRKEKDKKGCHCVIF

inhibition [2]: Active
IC50 [3]: > 20 µM
IC50 [4]: > 20 µM
Tmax [9]: 4.98 min
Cmax [10]: 433 ng/mL
half-life [11]: 33.6 min
inhibition [14]: Active
Vd [17]: 3.85 L/kg
inhibition [19]: Active
IC50 [21]: > 20 µM
MRT [22]: 23.8 min
SMILES: Cl.Nc1cccc2c(S(=O)(=O)NCc3ccccc3)cccc12
Activity (U2932): Active
viability at 5 µM (MV4-11 [1]): 94.4%
Activity (NCI-H929): Active
Activity (HL-60): Active
Activity (KMS-11 [5]): Dose-Dependent Effect
Activity (RS4-11 [6]): Not toxic
inhibition in vivo at 50 mg/kg (RS4-11 [7]): 37.2%
Activity (RS4-11 [8]): Tde
Activity (RPMI-8226): Active
viability at 10 µM (MV4-11 [12]): 94%
viability at 10 µM (RS4-11 [13]): 3.53%
Activity (OCI-AML-5): Active
Activity (MV4-11 [15]): Active
Activity (KMS-11 [16]): Dose-Dependent Effect
Activity (KMS-11 [18]): Tde
Activity (MV4-11 [20]): inactive
